The source made the active and inactive calls.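 How the source made its calls, unless noted: active means inhibition at or above 50% relative to wild type and mutant plate controls; inactive means inhibition below 50%.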
How the values were obtained:
[1] = inhibitors of TNFa-induced NFkB p65 translocation, primary screen, imaging, HUVEC, MLSMR starter and 10KST1 sets (AID 438;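 active means inhibition above 20% together with a positive visual image hit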;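 further: compound added about 3h40 before a 20 min TNFalpha stimulation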;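 on inhibition: signal is the nuclear over cytoplasmic p65 intensity ratio per well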); conditions: HUVEC TNFa-induced p65 nuclear translocation; cell count: measured here: nuclei count (cytotoxicity indicator), at 2.08 µM; inhibition: at 2 µM, stronger effect = higher value, 0% TNFa-plus-vehicle, 100% no-TNFa wells
[2] = inhibitors of E-selectin induction by TNFa, primary screen, imaging, HUVEC, immunofluorescence, MLSMR starter and 10KST1 sets (AID 487;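 active means visually confirmed hit in the image check and inhibition above 20%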;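 on inhibition: signal is fraction of cell area covered by stained E-selectin grains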;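 on nuclei count: 100% = median nuclei count of all wells on the same plate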); conditions: HUVEC TNFalpha-induced E-selectin immunofluorescence imaging, at 2 µM; inhibition: stronger effect = higher value; nuclei count: measured here: cell number, toxicity
[3] = DUSP6 inhibitors restoring Erk phosphorylation by chemical complementation, primary imaging in DUSP6-transfected HeLa (AID 609;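 active means compounds giving at least 50% inhibition in the cell-based MKP-3 phosphatase rescue imaging test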;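 on inhibition: phospho-Erk level distribution per well compared with pooled transfected vehicle control wells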); conditions: HeLa MKP-3 transfected, phospho-Erk imaging KS statistic, at 10 µM, cells stimulated with TPA for 15 min
[4] = target: Dual specificity protein phosphatase 6 (Homo sapiens) (UniProt Q16828); experiment: as above; conditions: HeLa MKP-3 transfected, phospho-Erk imaging KS statistic; at 10 µM; stronger effect = higher value; cells stimulated with TPA for 15 min
[5] = target: Voltage-gated potassium channel subunit beta-2 (Rattus norvegicus) (UniProt P62483); experiment: KvBeta enzyme negative modulators, primary screen, biochemical, NADPH fluorescence (AID 622;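 active means fluorescence slope higher than the sample average by over 3 SD, cut at about -0.22 in these data, passing the limit was not always enough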;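 further: slope of raw intensity against log time taken from 70 to 1610 s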); conditions: recombinant KvBeta, 4-cyanobenzaldehyde reduction, at 10 µM, stronger effect = higher value
[6] = target: Voltage-gated potassium channel subunit beta-2 (Rattus norvegicus) (UniProt P62483); experiment: KvBeta positive modulators, primary screen, biochemical, NADPH fluorescence (AID 623;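 active means NADPH fluorescence slope more negative than the mean of all samples by about 3 SD, 99.7% confidence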;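 further: fluorescence intensity change per second fitted from 20 to 320 s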); conditions: Recombinant KvBeta, NADPH fluorescence decrease slope, 10 min; at 10 µM; stronger effect = lower value
[7] = target: Alpha-2C adrenergic receptor (Homo sapiens) (UniProt P18825); experiment: modulators of alpha2C/GIRK thallium flux, primary screen, cell-based, HEK293 alpha2C/GIRK1/2 (AID 624;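 active means fluorescence slope after compound addition differing from the mean of all screened samples at 99.7% confidence, in either direction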;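 further: slope of fluorescence ratio to pre-addition baseline per second over 15 to 24 s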); conditions: thallium flux BTC fluorescence, at 10 µM, actives lie on both sides
[8] = inhibitors of larval lipid processing in zebrafish, primary screen, whole organism, PED6 fluorescence, gall bladder and intestine (AID 686;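 active means a full or partial loss of lipid-probe fluorescence in the fish gall bladder, intestine or both, judged by eye; inactive means no fluorescence loss, or compound toxic to the fish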;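 further: larvae 5 to 7 days old with five fish per well; signal comes from phospholipase A2 cleavage of quenched PED6 carried via bile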); conditions: Zebrafish larvae PED6 lipid processing, fluorescence scoring; screened at 20 µM (by protocol)
In short: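 Incubation: overnight exposure of larvae to compound plus PED6 / Test system: live zebrafish larvae aged 5-7 days, whole organism / Amount: 5 larvae per well / Read-out basis: visual per-well fluorescence inhibition score / Signal: visual fluorescence microscopy scoring of gall bladder, gut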

[9] = inhibitors of Chlamydomonas gravitaxis, primary screen, whole organism, Chlamydomonas reinhardtii, WT vs cilia-less mutant, absorbance, 96-well (AID 463189); conditions: OD600 absorbance, 2 days, at 10 µM, stronger effect = higher value;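 further: 0% = wild type cc124 cells in DMSO and 100% = ciliumless bld1 mutant cells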
[10] = measured here: cell density z-score
[11] = measured here: nuclear c-Myc green intensity z-score
[12] = measured here: nuclear pErk red intensity z-score, stronger effect = higher value

Chain of Dual specificity protein phosphatase 6 (Homo sapiens) (Q16828 whole entry, looked up): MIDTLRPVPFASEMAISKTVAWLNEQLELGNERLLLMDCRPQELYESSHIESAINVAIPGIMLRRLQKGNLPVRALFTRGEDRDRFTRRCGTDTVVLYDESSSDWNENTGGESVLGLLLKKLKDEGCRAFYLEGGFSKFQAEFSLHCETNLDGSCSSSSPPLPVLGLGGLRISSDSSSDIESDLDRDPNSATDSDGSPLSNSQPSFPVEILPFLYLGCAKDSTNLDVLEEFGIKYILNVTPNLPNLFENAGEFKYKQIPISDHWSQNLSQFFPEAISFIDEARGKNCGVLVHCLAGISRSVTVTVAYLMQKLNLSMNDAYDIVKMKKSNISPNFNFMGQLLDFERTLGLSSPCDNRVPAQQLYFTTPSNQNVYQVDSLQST
Chain of Alpha-2C adrenergic receptor (Homo sapiens) (P18825 whole entry, looked up): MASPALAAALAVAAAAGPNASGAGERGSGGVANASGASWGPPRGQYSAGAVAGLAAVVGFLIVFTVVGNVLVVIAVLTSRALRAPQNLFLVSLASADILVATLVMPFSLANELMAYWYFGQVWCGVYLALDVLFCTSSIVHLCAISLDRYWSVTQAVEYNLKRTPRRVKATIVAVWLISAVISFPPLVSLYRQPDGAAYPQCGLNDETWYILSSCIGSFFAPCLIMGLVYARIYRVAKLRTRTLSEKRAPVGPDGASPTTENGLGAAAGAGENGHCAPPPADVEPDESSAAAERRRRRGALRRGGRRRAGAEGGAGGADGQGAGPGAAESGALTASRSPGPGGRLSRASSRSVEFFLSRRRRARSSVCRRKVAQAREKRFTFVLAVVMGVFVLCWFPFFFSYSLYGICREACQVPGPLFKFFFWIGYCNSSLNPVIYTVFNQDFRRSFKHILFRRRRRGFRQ
Chain of Voltage-gated potassium channel subunit beta-2 (Rattus norvegicus) (P62483 whole entry, looked up): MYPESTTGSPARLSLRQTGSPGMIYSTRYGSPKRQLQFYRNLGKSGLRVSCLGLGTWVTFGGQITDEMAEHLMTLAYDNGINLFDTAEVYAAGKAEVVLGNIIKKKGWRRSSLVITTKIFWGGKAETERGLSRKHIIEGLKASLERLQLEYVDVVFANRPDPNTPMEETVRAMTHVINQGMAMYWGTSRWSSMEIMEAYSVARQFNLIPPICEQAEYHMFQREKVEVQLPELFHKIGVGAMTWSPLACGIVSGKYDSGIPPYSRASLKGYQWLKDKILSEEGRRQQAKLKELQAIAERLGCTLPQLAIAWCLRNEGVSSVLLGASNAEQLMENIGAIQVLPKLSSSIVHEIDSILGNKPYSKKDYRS

SMILES | cell count [1] | inhibition [1] | inhibition [2] | nuclei count [2] [%] | z-score [3, 10] | z-score [3, 11] | z-score [3, 12] | inhibition [4] | fluorescence slope [5] | NADPH fluorescence slope [6] | slope [7] | outcome [8] | inhibition [9]
CCOc1cccc(C2C(C#N)=C(N)Oc3cc(C)oc(=O)c32)c1OCC (centres undefined) | 362 | -24.9% (inactive) | -67.3% (inactive) | 143 | 0.354 | -0.768 | 1.02 | 8.76% (inactive) | -0.441 (inactive) | -0.000143 (inactive) | 0.00434 (inactive) | inactive | 10.1% (inactive)
C=CCc1c(C)nc(SCCC)[nH]c1=O | 540 | -10.1% (inactive) | -102% (inactive) | 135 | 0.611 | -0.0505 | -0.577 | 7.93% (inactive) | -0.486 (inactive) | -1.9e-05 (inactive) | 0.0077 (inactive) | inactive | 18.7% (inactive)
COc1c(O)ccc2cnn(-c3ccccc3C)c(=O)c12 | 557 | -2.9% (inactive) | -53.4% (inactive) | 180 | -1.01 | 0.966 | 0.382 | 9.61% (inactive) | -0.35 (inactive) | -1.2e-05 (inactive) | 0.00472 (inactive) | inactive | 1.71% (inactive)
CC(C)CC(NC(=O)OC(C)(C)C)C(=O)NCc1ccccc1 (centres undefined) | 626 | -12.9% (inactive) | -28.9% (inactive) | 156 | 1.56 | -1.58 | 0.0751 | 5.57% (inactive) | -0.475 (inactive) | -0.000315 (inactive) | 0.00412 (inactive) | inactive | 1.86% (inactive)
Cc1ccc(C)n1Cc1ccc(C(=O)O)cc1 | 645 | 1.9% (inactive) | -32.8% (inactive) | 154 | 1.01 | 0.014 | -0.0334 | -6.86% (inactive) | -0.401 (inactive) | -4.4e-05 (inactive) | 0.00514 (inactive) | inactive | -3.17% (inactive)
O=c1[nH]c(CN2CCCCC2)nc2c1C1(CCCC1)Cc1ccccc1-2 | 414 | -0.5% (inactive) | -29.1% (inactive) | 101 | 0.73 | -0.701 | -0.0539 | -1.12% (inactive) | -0.233 (inactive) | -8.8e-06 (inactive) | 0.00603 (inactive) | inactive | -2.89% (inactive)
CCn1cc(C(=O)NCCCN(C)C)c(=O)c2cc(F)c(N3CCN(C)CC3)cc21 | 360 | -2.8% (inactive) | -88% (inactive) | 130 | -0.583 | 1.7 | -0.542 | -7.28% (inactive) | -0.286 (inactive) | -5e-06 (inactive) | 0.00472 (inactive) | inactive | 22% (inactive)
COc1ccc(Cl)cc1N=Cc1c(O)cc(C)oc1=O | 347 | -4.9% (inactive) | -136% (inactive) | 189 | 0.57 | -0.693 | 0.874 | 12.3% (inactive) | -0.415 (inactive) | -0.0002 (inactive) | 0.00387 (inactive) | inactive | 16.9% (inactive)
COc1cc(-c2nn3c(-c4ccco4)nnc3s2)cc(OC)c1OC | 483 | -2.2% (inactive) | -67.5% (inactive) | 99.3 | -0.638 | -0.467 | 0.841 | -2.47% (inactive) | -0.471 (inactive) | 3.2e-05 (inactive) | 0.0061 (inactive) | inactive | 4.86% (inactive)
COc1ccc(C2CC(C(F)(F)F)n3ncc(C(=O)NCC4CCCO4)c3N2)cc1OC (centres undefined) | 536 | -1.8% (inactive) | 12.3% (inactive) | 132 | -0.241 | -1.11 | 1.35 | 3.66% (inactive) | -0.51 (inactive) | -6.1e-05 (inactive) | 0.00469 (inactive) | inactive | -9.44% (inactive)
O=C(OCCN1CCOCC1)c1ccc(OCCN2CCOCC2)cc1 | 573 | -2.2% (inactive) | -54.5% (inactive) | 130 | -0.658 | 0.853 | 0.881 | 1.75% (inactive) | -0.555 (inactive) | -5.3e-05 (inactive) | 0.00568 (inactive) | inactive | 32.3% (inactive)
CC(C)NC(=O)N1CCOCCOCCN(C(=O)NC(C)C)CCOCCOCC1 | 513 | -16.8% (inactive) | -142% (inactive) | 144 | 2.53 | -2.34 | -0.54 | 13.9% (inactive) | -0.538 (inactive) | -6.1e-05 (inactive) | 0.00725 (inactive) | inactive | 11.9% (inactive)
Cc1ccc(N(CN2C(=O)NC(C)(C)C2=O)CN2C(=O)NC(C)(C)C2=O)cc1 | 465 | 5.9% (inactive) | -355% (inactive) | 156 | 0.539 | 0.101 | 0.322 | 2.71% (inactive) | -0.315 (inactive) | -9.5e-06 (inactive) | 0.00542 (inactive) | inactive | 5.64% (inactive)
